{
  "source": "paper PMC4723301",
  "about": "(Experimental biology and medicine (Maywood, N.J.), 2015)",
  "key": {"SQL-SAL [1]": {"tested_on": "SQL-SAL", "test": "LDH leakage in efflux media of SQL-SAL devices", "settings": "for Days with significant LDH release (p≤0.05): vs vehicle"}, "hepatocytes [2]": {"tested_on": "hepatocytes", "test": "Apoptosis, cytochrome C biosensor in sentinel hepatocytes", "assay_type": "cell-based, human", "settings": "for Effect on hepatocellular apoptosis biosensor: 600 μM caffeine, 28 days"}, "SQL-SAL [3]": {"tested_on": "SQL-SAL", "test": "Albumin secretion in efflux media of SQL-SAL devices"}, "[4]": {"test": "Albumin secretion in efflux media of SQL-SAL devices", "settings": "human"}, "hepatocytes [5]": {"tested_on": "hepatocytes", "test": "Bile", "assay_type": "cell-based, human", "settings": "50 μM troglitazone, day 10 devices, 10-min intervals for 60 min, vs vehicle (1% DMSO)"}, "SQL-SAL [6]": {"tested_on": "SQL-SAL", "test": "SQL-SAL toxicity testing, overall response", "settings": "28μM troglitazone, over 21 days"}, "SQL-SAL [7]": {"tested_on": "SQL-SAL", "settings": "human, 180 μM"}, "hepatocytes [8]": {"tested_on": "hepatocytes", "test": "Mitochondrial-targeted ROS biosensor in sentinel hepatocytes", "assay_type": "cell-based, human", "settings": "troglitazone, measured over 24 h"}, "SQL-SAL [9]": {"tested_on": "SQL-SAL", "test": "Urea secretion in efflux media of SQL-SAL devices"}, "[10]": {"test": "Urea secretion in efflux media of SQL-SAL devices", "settings": "human"}, "hepatocytes [11]": {"tested_on": "hepatocytes", "test": "Hepatocyte area by HCA in SQL-SAL", "settings": "200 μM trovafloxacin (40 × Cmax) with 1 μg/mL LPS"}, "Cyp 2C9": {"target": "Cyp 2C9 (Homo sapiens, UniProt P11712)", "sequence (P11712 whole entry)": "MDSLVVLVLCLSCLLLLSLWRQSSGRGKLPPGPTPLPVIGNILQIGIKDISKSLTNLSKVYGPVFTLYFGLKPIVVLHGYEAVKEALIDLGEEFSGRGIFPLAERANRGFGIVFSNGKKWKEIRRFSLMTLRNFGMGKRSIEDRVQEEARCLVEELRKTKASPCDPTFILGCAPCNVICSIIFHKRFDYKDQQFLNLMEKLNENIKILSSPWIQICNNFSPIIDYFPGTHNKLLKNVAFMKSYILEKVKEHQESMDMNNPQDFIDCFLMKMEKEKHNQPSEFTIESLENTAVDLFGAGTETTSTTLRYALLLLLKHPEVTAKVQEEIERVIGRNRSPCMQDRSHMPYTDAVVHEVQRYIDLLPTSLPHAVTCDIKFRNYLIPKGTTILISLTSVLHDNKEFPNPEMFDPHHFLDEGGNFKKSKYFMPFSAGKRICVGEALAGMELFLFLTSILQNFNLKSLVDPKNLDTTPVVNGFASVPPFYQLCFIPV", "settings": "24 h, 10 μM"}, "[12]": {"tested_on": "collagen type 1, alpha 2 (COL1A2)", "test": "Indirect immunofluorescence of COL1A2 in SQL-SAL", "assay_type": "cell-based, human", "settings": "30nM methotrexate, day 21, relative to vehicle control (p ≤ 0.05)", "method_in_brief": "(§1)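 Human liver model in a perfused microfluidic device: primary hepatocytes, EA.hy926, U937 and LX-2 cells, with the LX-2 cells in collagen. The LX-2 cells are transduced with pLVX-IRES-mito-mKate2 for identification. Perfusion at 5 µL/h with HMM plus 100 nM dexamethasone at 37℃, 5% CO2; test compound in 1% DMSO. On day 21, paraformaldehyde-fixed and stained by indirect immunofluorescence. Value is the ratio of average cellular antibody intensity in stellate versus non-stellate cells; equal-variance t-test.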"}, "[13]": {"tested_on": "human alpha- smooth muscle actin (alpha-SMA)", "test": "Indirect immunofluorescence of alpha-SMA in SQL-SAL", "assay_type": "cell-based", "method_in_brief": "as §1"}, "LX-2 stellate cells": {"tested_on": "LX-2 stellate cells", "test": "LX-2 stellate cell migration in SQL-SAL", "assay_type": "cell-based, human", "settings": "30 nM methotrexate, days 4 and 7, vs vehicle control (p ≤ 0.05)"}, "LX2 cultures": {"tested_on": "LX2 cultures", "settings": "human"}, "[14]": {"settings": "28 μM troglitazone versus caffeine control"}, "[15]": {"settings": "180 μM troglitazone, starting at day 1 of treatment"}},
  "data": [
    {"smiles": "Cc1c(C)c2c(c(C)c1O)CCC(C)(COc1ccc(CC3SC(=O)NC3=O)cc1)O2", "note": "(stereo not shown) [troglitazone]", "values": [
      {"measurement": "Overt cytotoxicity, measured as LDH release, delayed until day", "setting": "SQL-SAL [1]; 28 μM (4 × Cmax) troglitazone, continuous perfusion, vs 600 μM caffeine", "value": 13, "unit": "days"},
      {"measurement": "Overt cytotoxicity, measured as LDH release, found on day", "setting": "SQL-SAL [1]; 180 μM (30 × Cmax) troglitazone, continuous perfusion, vs 600 μM caffeine", "value": 4, "unit": "days"},
      {"measurement": "Peak LDH release", "setting": "SQL-SAL [1]; troglitazone 180nM (30 × Cmax)", "value": "~4", "unit": "days"},
      {"measurement": "Days with significant LDH release (p≤0.05)", "setting": "SQL-SAL [1]; troglitazone 180nM (30 × Cmax)", "value": "4 to 6", "unit": "days"},
      {"measurement": "Peak LDH loss", "setting": "SQL-SAL [1]; troglitazone 28 μM (4 × Cmax)", "value": "~13", "unit": "days"},
      {"measurement": "Days with significant LDH release (p≤0.05)", "setting": "SQL-SAL [1]; troglitazone 28 μM (4 × Cmax)", "value": "13 to 15", "unit": "days"},
      {"measurement": "Induction of apoptosis (loss of mitochondrial cytochrome C biosensor intensity) began on day", "setting": "hepatocytes [2]; 28 μM troglitazone", "value": 10, "unit": "days"},
      {"measurement": "Induction of apoptosis (loss of mitochondrial cytochrome C biosensor intensity) began on day", "setting": "hepatocytes [2]; 180 μM troglitazone", "value": 1, "unit": "days"},
      {"measurement": "Days with significant levels (p ≤ 0.05) of apoptosis, cytochrome C biosensor", "setting": "hepatocytes [2]; troglitazone 28 μM", "value": "16 to 28", "unit": "days"},
      {"measurement": "Days with significant levels (p ≤ 0.05) of apoptosis, cytochrome C biosensor", "setting": "hepatocytes [2]; troglitazone 180 μM", "value": "1 to 15", "unit": "days"},
      {"measurement": "Change in albumin", "setting": "SQL-SAL [3]; [14]", "value": "gradual decrease"},
      {"measurement": "Change in albumin", "setting": "SQL-SAL [3]; [15]", "value": "sharp decrease"},
      {"measurement": "Days with significant decline in albumin secretion (p≤ 0.05)", "setting": "SQL-SAL [3]; troglitazone 28 μM (4 × Cmax)", "value": "18 to 28", "unit": "days"},
      {"measurement": "Days with significant decline in albumin secretion (p≤ 0.05)", "setting": "SQL-SAL [3]; troglitazone 180μM (30 × Cmax)", "value": "4 to 10", "unit": "days"},
      {"measurement": "half-life at 28 μM", "setting": "[4]", "value": "~264", "unit": "h"},
      {"measurement": "half-life at 180 μM", "setting": "[4]", "value": "~72", "unit": "h"},
      {"measurement": "CMFDA uptake and canalicular efflux", "setting": "hepatocytes [5]", "value": "slower uptake and inhibition of efflux"},
      {"measurement": "Toxic response", "setting": "SQL-SAL [6]", "value": "gradual and much delayed toxic response"},
      {"measurement": "Acute toxicity produced within", "setting": "SQL-SAL [7]", "value": "2 to 4", "unit": "days"},
      {"measurement": "ROS, mitochondrial-targeted ROS biosensor", "setting": "hepatocytes [8]", "value": "increase in ROS"},
      {"measurement": "Change in urea", "setting": "SQL-SAL [9]; [14]", "value": "gradual decrease"},
      {"measurement": "Change in urea", "setting": "SQL-SAL [9]; [15]", "value": "sharp decrease"},
      {"measurement": "Days with significant decline in urea secretion (p ≤ 0.05)", "setting": "SQL-SAL [9]; troglitazone 28 μM (4 × Cmax)", "value": "4 to 28", "unit": "days"},
      {"measurement": "Days with significant decline in urea secretion (p ≤ 0.05)", "setting": "SQL-SAL [9]; troglitazone 180μM (30 × Cmax)", "value": "4 to 10", "unit": "days"},
      {"measurement": "half-life at 28 μM", "setting": "[10]", "value": "~288", "unit": "h"},
      {"measurement": "half-life at 180 μM", "setting": "[10]", "value": "~72", "unit": "h"}
    ]},
    {"smiles": "CS(=O)(=O)Nc1ccc([N+](=O)[O-])cc1Oc1ccccc1", "note": "[nimesulide]", "values": [
      {"measurement": "Effect on LDH", "setting": "SQL-SAL [1]; 210 μM nimesulide (10 × Cmax)", "value": "rapid release"},
      {"measurement": "Apoptotic hepatocytes", "setting": "hepatocytes [2]; 210 μM nimesulide (10 × Cmax)", "value": "rapid increase"},
      {"measurement": "Change in albumin", "setting": "SQL-SAL [3]; 210 μM nimesulide (10 × Cmax)", "value": "decreases"},
      {"measurement": "Change in urea", "setting": "SQL-SAL [9]; 210 μM nimesulide (10 × Cmax)", "value": "decreases"}
    ]},
    {"smiles": "N[C@@H]1[C@H]2CN(c3nc4c(cc3F)c(=O)c(C(=O)O)cn4-c3ccc(F)cc3F)C[C@@H]12", "note": "[trovafloxacin]", "values": [
      {"measurement": "Change in hepatocyte area", "setting": "hepatocytes [11]", "value": "decrease in hepatocyte area"},
      {"measurement": "LDH leakage", "setting": "SQL-SAL [1]; 200 μM (40 × Cmax) trovafloxacin co-incubated with 1 μg/mL LPS, 3 and 5 days", "value": "Increased LDH leakage"}
    ]},
    {"smiles": "O=C(O)Cc1ccccc1Nc1c(Cl)cccc1Cl", "note": "[Diclofenac, diclofenac]", "values": [
      {"measurement": "Metabolite found in efflux media (AUC)", "setting": "Cyp 2C9", "value": "36943 ±28302"}
    ]},
    {"smiles": "Cn1c(=O)c2c(ncn2C)n(C)c1=O", "note": "[caffeine]", "values": [
      {"measurement": "Effect on hepatocellular apoptosis biosensor", "setting": "hepatocytes [2]", "value": "no appreciable effect"},
      {"measurement": "Effect on hepatocellular apoptosis biosensor", "setting": "hepatocytes [2]; listed as Caffeine", "value": "no significant effect"}
    ]},
    {"smiles": "CN(Cc1cnc2nc(N)nc(N)c2n1)c1ccc(C(=O)N[C@@H](CCC(=O)O)C(=O)O)cc1", "note": "[methotrexate]", "values": [
      {"measurement": "Expression of collagen, type 1, alpha 2 (COL1A2) in LX-2 stellate cells", "setting": "[12]", "value": "increased"},
      {"measurement": "Expression of human alpha-SMA in LX-2 stellate cells", "setting": "[13]; 30nM methotrexate, day 21, relative to vehicle control (p ≤ 0.05)", "value": "increased"},
      {"measurement": "alpha-SMA expression in hepatocytes", "setting": "[13]; methotrexate treatment", "value": "increased"},
      {"measurement": "LX-2 stellate cells proximal to the hepatocyte layer", "setting": "LX-2 stellate cells", "value": "significantly accumulate"},
      {"measurement": "maximum tolerated concentration", "setting": "LX2 cultures", "value": 100, "unit": "nM"}
    ]}
  ]
}
